{"source": "paper PMC5598404", "about": "(Toxicology Reports, 2015)", "key": {"[1]": {"conditions": "contain methionine sulfoxide in their ring; cited from earlier work"}, "[2]": {"test_system": "human breast cancer MCF7 cells", "assay": "CytoTox 96 Non-Radioactive Cytotoxicity Assay, breast cancer MCF7 cells", "assay_type": "cell-based", "conditions": "MCF7, 12.5-200 μg/mL, 24 h and 48 h", "how_it_was_run": "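MCF7 cells from ATCC, grown in ATCC-formulated medium at 37 °C and 5% CO2. Seeded at 10,000 cells/well and grown to 70–80% confluence. Test compounds (DMSO stocks) were added at 200, 100, 50, 25 and 12.5 μg/mL (≈ μM, MW ~1000) for 24 h and 48 h. Negative control was 2% final DMSO. Read by CytoTox 96 kit; three independent experiments, each in triplicate.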"}, "[3]": {"test_system": "human breast cancer Sk-Br-3 cells", "assay": "CytoTox 96 Non-Radioactive Cytotoxicity Assay, breast cancer Sk-Br-3 cells", "assay_type": "cell-based", "how_it_was_run": "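Sk-Br-3 cells (ATCC) were kept in ATCC-formulated medium under 5% CO2 at 37 °C, plated at 10,000 cells/well and grown to 70–80% confluence. They were then exposed for 24 h or 48 h to test compounds from DMSO stocks at 400, 200, 100, 50 and 25 μg/mL. Cells given 2% DMSO (final) were the negative control. Cytotoxicity was read by CytoTox 96 kit in three independent experiments, each run in triplicate.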"}}, "data": [{"substance": "NαC-[Met-Leu-Val-Phe-Pro-Leu-Phe-Ile] (head to tail) [[MetO]-LOB1, [1-8-NαC],[1-Rs,Ss-MetO]-linusorb-B1]", "values": [{"measurement": "Relative hydrophobicity of methionine sulfoxide LOBs", "setting": "[1]", "result": "less hydrophobic than their methionine containing counterparts"}, {"measurement": "Effect on MCF7 cells (in words)", "setting": "[2]", "result": "small cytoprotective effects"}, {"measurement": "Cytotoxicity towards Sk-Br-3 cells, 24 h, 400 μg/mL", "setting": "[3]; Sk-Br-3, 24 h exposure, 400 μg/mL, three independent experiments in triplicate", "result": 28, "unit": "%"}, {"measurement": "Concentration dependence of cytotoxicity towards Sk-Br-3 cells", "setting": "[3]; Sk-Br-3, 24 h exposure, 25-400 μg/mL", "result": "only showed cytotoxicity at 400 μg/mL"}, {"measurement": "Cytotoxicity towards Sk-Br-3 cells, 48 h, 400 μg/mL", "setting": "[3]; Sk-Br-3, 48 h exposure, 400 μg/mL, three independent experiments in triplicate", "result": "maintained their respective cytotoxicity"}]}]}
